Screening data: PubChem, several laboratories
In the library only some 2.3% were active in any assay of this set; here they are far more common.
Myeloid diff 2 = induction of myeloid progenitor differentiation, primary screen, cell-based, flow cytometry, MLPCN library. AID 624256, 2012. calls only at 10 µM. ER-HoxA9 myeloid progenitors, lysozyme-GFP differentiation. 1% of 360,000 active;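 active = normalized GFP-positive differentiation at or above the plate's own cutoff, the solvent-only control mean plus 3 SD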;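 note: cells exposed to compound for four days before flow analysis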
CSN inh = inhibitors of CSN-mediated cullin deneddylation, primary screen, biochemical, fluorescence polarization, uHTS | inhibition, % at 12.5 µM | 0.38% of 360,000 active | Purified CSN, SCF-Nedd8-OG deneddylation;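 active = pattern-corrected inhibition above about 35%, with an unprinted fluorescence ratio check between 0.5 and 1.5, limit read from the data, passing the limit was not always enough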;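 note: 0% = enzyme with substrate and 100% = substrate without enzyme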
Target sequence (Q92905 whole entry, looked up, one chain of several): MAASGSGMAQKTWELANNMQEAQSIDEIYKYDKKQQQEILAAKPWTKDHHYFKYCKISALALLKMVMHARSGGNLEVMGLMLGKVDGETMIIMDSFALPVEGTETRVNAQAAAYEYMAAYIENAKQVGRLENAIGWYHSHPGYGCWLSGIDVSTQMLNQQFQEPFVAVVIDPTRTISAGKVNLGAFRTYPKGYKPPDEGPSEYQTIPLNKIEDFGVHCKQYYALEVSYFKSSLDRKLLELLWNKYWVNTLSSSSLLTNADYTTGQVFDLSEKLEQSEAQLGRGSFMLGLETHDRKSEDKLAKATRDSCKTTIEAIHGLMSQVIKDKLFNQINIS
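Detection – fluorescence polarization · System – HEK293T-derived human Csn5 enzyme · Controls – substrate-only high control, full reaction low control · Timing – 90 min, room temperature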
Rpn11 inh = Rpn11 (PSMD14) deubiquitinase inhibitors, primary screen, biochemical, fluorescence polarization, uHTS | 26S proteasome non-ATPase regulatory subunit 14 (Homo sapiens), O00487 | human 26S proteasome, Ub4-pepOG fluorescence polarization; 20S core pre-blocked with epoxomicin | inhibition, % at 20 µM | 0.59% of 360,000 active | AID 588493, 2011;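 active = inhibition at 20 µM, scaled to each plate's controls, above about 33%, limit read from the data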
TPT1 inh = Candida albicans TPT1 enzyme inhibitors, primary screen, biochemical, fluorescence polarization. tRNA 2'-phosphotransferase TPT1 (Candida albicans SC5314). recombinant caTPT1, FP RNA substrate dephosphorylation. inhibition, % at 5 µM. 0.81% of 300,000 active. AID 1962, 2009;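 active = inhibition above the mean of all tested compounds plus 3 SD, set per screening campaign, cut at about 24% in these data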;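 note: plate controls were DMSO alone for no effect and ferristatin control at 100 nM for full effect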
HNF4A DNA FP = change in binding of human HNF4A to DNA, primary screen, biochemical, fluorescence polarization, FITC-DNA | Hepatocyte nuclear factor 4-alpha (Homo sapiens), P41235 | 1 h | activity change, % at 10 µM | 0.3% of 360,000 active | AID 1224865, 2016; in the data active = activity change above about 30%, passing the limit was not always enough
Rpn11 inh conf = Rpn11 (PSMD14) deubiquitinase inhibitors, confirmation, biochemical, fluorescence polarization, single concentration | 29% of 1,900 active | purified human 26S proteasome, Ub4-pepOG fluorescence polarization; proteasome pretreated with epoxomicin | inhibition, % at 20 µM | shares compounds with Rpn11 inh
MMP-2 inh = MMP-2 enzyme inhibition, confirmation, counter-screen for RPN11 inhibitor project, biochemical, fluorescence, single concentration | recombinant MMP-2, FRET peptide cleavage fluorescence | shares compounds with Rpn11 inh | 4% of 1,900 active | inhibition, % at 20 µM;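 note: human MMP-2 activated beforehand with APMA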
Thrombin FP = bovine thrombin protease inhibition, confirmation, counter-screen for Rpn11 inhibitor project, biochemical, fluorescence polarization, single concentration. shares compounds with Rpn11 inh. bovine thrombin cleavage of Ub4-pepOG. inhibition, % at 20 µM. 13% of 1,900 active. AID 602333, 2012;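 active = mean inhibition at least 40% at 20 µM, or signal 3 deviations below plate average, so some actives read negative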;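 note: plate controls were thrombin with DMSO for no effect and buffer wells lacking thrombin for full effect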
Numbers without * were called inactive. Cut-off read from the data, not from the text of the source, unless noted: active = inhibition above about 40%; inactive = the rest.

Nc1cc2c(cc1Cl)-c1ccccc1C2=NO was read as Myeloid diff 2 inactive, CSN inh -4, Rpn11 inh 1 and HNF4A DNA FP 0.
For CN(CCC1CCCCO1)C(=O)CCc1nnc(C2CCCCC2)o1 (stereo not drawn) the results were Myeloid diff 2 inactive, CSN inh -2, Rpn11 inh 1, TPT1 inh -1 and HNF4A DNA FP 1.
Screening O=C(O)/C=C(/c1ccccc1)C(F)(F)F returned Myeloid diff 2 inactive, CSN inh 9, Rpn11 inh -3 and HNF4A DNA FP -2.
Screening COc1cc(-c2nc3cccc(C)n3c2NCC2CCCO2)ccc1O (stereo not drawn) returned Myeloid diff 2 inactive, CSN inh -2, Rpn11 inh 42*, TPT1 inh -2, HNF4A DNA FP 3, Rpn11 inh conf 1, MMP-2 inh -30 and Thrombin FP active.
COC(=O)c1sc2nc(CN3CCN(c4cccc(C(F)(F)F)c4)CC3)[nH]c(=O)c2c1C was read as Myeloid diff 2 inactive, CSN inh 14, Rpn11 inh 62*, TPT1 inh 11, HNF4A DNA FP 22, Rpn11 inh conf 13, MMP-2 inh -17 and Thrombin FP 18.
For Cc1ccc(S(=O)(=O)C[C@@H]2OC[C@H](C)N2S(=O)(=O)c2ccc(C)cc2)cc1 the results were Myeloid diff 2 inactive, CSN inh 0 and HNF4A DNA FP 0.
For O=[N+]([O-])c1ccc(NN=C(Oc2ccccc2)c2ccc([N+](=O)[O-])cc2)cc1 the results were Myeloid diff 2 active, CSN inh 7, Rpn11 inh 42*, HNF4A DNA FP 23, Rpn11 inh conf 9, MMP-2 inh -43 and Thrombin FP -14.
Screening O=C(CCOc1ccccc1)Nc1ccccc1[N+](=O)[O-] returned Myeloid diff 2 inactive, CSN inh -6, Rpn11 inh 34*, TPT1 inh -5, HNF4A DNA FP 13, Rpn11 inh conf -14, MMP-2 inh 14 and Thrombin FP -13.
For CCc1ccc(-n2c(O)c(C=NCCN(CC)CC)c(=O)[nH]c2=O)cc1 the results were Myeloid diff 2 inactive, CSN inh 35*, Rpn11 inh 75*, HNF4A DNA FP 14, Rpn11 inh conf 38, MMP-2 inh -38 and Thrombin FP 20.
Screening Cc1ccc(S(=O)(=O)CCC(=O)OCC(=O)Nc2ccc(N3CCOCC3)cc2)cc1 returned Myeloid diff 2 inactive, CSN inh -5, Rpn11 inh -5, TPT1 inh -1 and HNF4A DNA FP 3.
O=C(COc1coc(CN2CCCc3ccccc32)cc1=O)Nc1cccc([N+](=O)[O-])c1 was read as Myeloid diff 2 inactive, CSN inh 2, Rpn11 inh 5, TPT1 inh 9 and HNF4A DNA FP 8.
For CN1/C(=C\C=O)C(C)(C)c2ccccc21 the results were Myeloid diff 2 inactive, CSN inh -1, Rpn11 inh 22, TPT1 inh 0 and HNF4A DNA FP 7.
